This note sets out measurements from ChEMBL document CHEMBL4261600 (Eur J Med Chem, 2018).

Data set [1] addresses Tyrosine-protein kinase Lyn (Homo sapiens) (UniProt P07948). Kind of data set: Binding affinity to wild-type human partial length LYN (C219 to Q511 residues) expressed in bacterial expression system assessed as remaining unbound target protein level at 1000 nM by Kinomescan method relative to control. In outline:
(§1)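 KINOMEscan binding panel of 468 kinases/mutants. Inhibitor was tested at a single concentration of 1 μM. Binding is reported as percent of control, defined relative to a DMSO control.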

For data set [2], the system named is Fibroblast growth factor receptor 3 (Homo sapiens), P22607 [G697C]. Kind of data set: Binding affinity to human partial length FGFR3 G697C mutant (R442 to S771 residues) expressed in bacterial expression system assessed as remaining unbound target protein level at 1000 nM by Kinomescan method relative to control. In outline:
(§2)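 KINOMEscan competition-binding profiling across the panel of 468 kinases and mutants, with inhibitor tested at 1 μM. Binding is expressed as percent of control, with DMSO as the reference control.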

The target of data set [3] is Mitogen-activated protein kinase kinase kinase 6 (Homo sapiens) (UniProt O95382). Kind of data set: Binding affinity to wild-type human partial length ASK2 (M278 to R972 residues) expressed in mammalian expression system assessed as remaining unbound target protein level at 1000 nM by Kinomescan method relative to control. In outline: (§3)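 KINOMEscan competition binding profile across a panel of 468 kinases and mutants, with the inhibitor tested at a single concentration of 1 μM. Binding is reported as percent of control, meaning signal relative to a DMSO control.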
Chain of Mitogen-activated protein kinase kinase kinase 6 (Homo sapiens) (O95382 whole entry, the tested form may be a part): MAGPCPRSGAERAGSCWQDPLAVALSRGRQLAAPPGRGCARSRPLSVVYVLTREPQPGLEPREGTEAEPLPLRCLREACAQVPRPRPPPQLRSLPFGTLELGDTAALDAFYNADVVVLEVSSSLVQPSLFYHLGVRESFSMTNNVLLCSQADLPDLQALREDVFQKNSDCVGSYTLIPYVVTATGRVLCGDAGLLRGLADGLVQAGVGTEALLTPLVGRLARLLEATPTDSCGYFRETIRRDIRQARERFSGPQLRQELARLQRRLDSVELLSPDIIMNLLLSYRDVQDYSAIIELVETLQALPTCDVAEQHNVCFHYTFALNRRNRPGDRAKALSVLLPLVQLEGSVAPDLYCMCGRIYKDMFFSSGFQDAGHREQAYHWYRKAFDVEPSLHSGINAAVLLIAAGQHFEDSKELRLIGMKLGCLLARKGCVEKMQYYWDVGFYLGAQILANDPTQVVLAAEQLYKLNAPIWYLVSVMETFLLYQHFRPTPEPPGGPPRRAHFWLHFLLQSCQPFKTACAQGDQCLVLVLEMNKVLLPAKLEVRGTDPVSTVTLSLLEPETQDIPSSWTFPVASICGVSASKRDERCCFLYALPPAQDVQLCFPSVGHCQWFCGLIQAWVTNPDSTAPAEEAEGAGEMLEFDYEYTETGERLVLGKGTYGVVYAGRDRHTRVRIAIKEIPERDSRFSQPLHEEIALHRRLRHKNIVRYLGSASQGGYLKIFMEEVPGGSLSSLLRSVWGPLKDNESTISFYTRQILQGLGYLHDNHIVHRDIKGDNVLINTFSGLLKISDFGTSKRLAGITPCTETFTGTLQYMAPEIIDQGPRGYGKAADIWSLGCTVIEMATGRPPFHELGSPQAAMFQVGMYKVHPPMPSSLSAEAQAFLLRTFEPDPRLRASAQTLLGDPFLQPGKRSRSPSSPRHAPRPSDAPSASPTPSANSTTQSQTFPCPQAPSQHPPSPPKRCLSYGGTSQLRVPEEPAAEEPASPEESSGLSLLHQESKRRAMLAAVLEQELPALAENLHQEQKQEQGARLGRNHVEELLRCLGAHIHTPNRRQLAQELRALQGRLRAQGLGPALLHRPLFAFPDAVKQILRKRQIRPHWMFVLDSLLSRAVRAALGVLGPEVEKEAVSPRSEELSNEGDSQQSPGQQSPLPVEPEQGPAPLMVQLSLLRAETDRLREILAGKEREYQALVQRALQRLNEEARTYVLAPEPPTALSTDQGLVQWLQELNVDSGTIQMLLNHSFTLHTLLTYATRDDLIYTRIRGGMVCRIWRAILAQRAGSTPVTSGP

For data set [4], the target named is Calcium/calmodulin-dependent protein kinase type IV (Homo sapiens) (UniProt Q16566). Kind of data set: Binding affinity to wild-type human partial length CAMK4 (A22 to A322 residues) expressed in bacterial expression system assessed as remaining unbound target protein level at 1000 nM by Kinomescan method relative to control. In outline: (§4)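 Profiled in a KINOMEscan binding panel with the inhibitor at a single concentration of 1 μM. Binding to each kinase was read out as percent of control, relative to a DMSO control. Strong binders were defined as those with a percent control value below 1.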

Data set [5] deals with Serine/threonine-protein kinase D1 (Homo sapiens) (UniProt Q15139). Kind of data set: Binding affinity to wild-type human partial length PRKD1 (G551 to E870 residues) expressed in bacterial expression system assessed as remaining unbound target protein level at 1000 nM by Kinomescan method relative to control.
For data set [6], the system named is Phosphatidylinositol 4,5-bisphosphate 3-kinase catalytic subunit alpha isoform (Homo sapiens), P42336 [M1043I]. Kind of data set: Binding affinity to human partial length PIK3CA M1043I mutant (R108 to N1068 residues) expressed in mammalian expression system assessed as remaining unbound target protein level at 1000 nM by Kinomescan method relative to control. In outline: as §2

Data set [7] concerns Proto-oncogene tyrosine-protein kinase receptor Ret (Homo sapiens), P07949 [V804M]. Kind of data set: Binding affinity to human partial length RET V804M mutant (E713 to D1014 residues) expressed in bacterial expression system assessed as remaining unbound target protein level at 1000 nM by Kinomescan method relative to control. In outline: as §2
The target in data set [8] is 5'-AMP-activated protein kinase catalytic subunit alpha-2 (Homo sapiens) (UniProt P54646). Kind of data set: Binding affinity to wild-type human partial length AMPK alpha2 (M1 to E306 residues) expressed in bacterial expression system assessed as remaining unbound target protein level at 1000 nM by Kinomescan method relative to control. In outline: as §4
The target in data set [9] is Tyrosine-protein kinase Tec (Homo sapiens) (UniProt P42680). Kind of data set: Binding affinity to wild-type human partial length TEC (L341 to D620 residues) expressed in bacterial expression system assessed as remaining unbound target protein level at 1000 nM by Kinomescan method relative to control.
The target of data set [10] is 3-phosphoinositide-dependent protein kinase 1 (Homo sapiens) (UniProt O15530). Kind of data set: Binding affinity to wild-type human full length PDPK1 (M1 to Q556 residues) expressed in bacterial expression system assessed as remaining unbound target protein level at 1000 nM by Kinomescan method relative to control. The method, boiled down:
as §4

Data set [11] can be described thus: Cmax in beagle dog at 10 mg/kg, po by LC-MS/MS analysis. Type of data set: ADME, organism-based, Canis lupus familiaris. The arrangement: dose 10 mg/kg, route oral. Particulars: in vivo.
Data set [12] can be described thus: MRT (0 to t) in beagle dog at 2 mg/kg, iv by LC-MS/MS analysis. Type of data set: ADME, organism-based, Canis lupus familiaris. The conditions noted are these: in vivo.
Data set [13] deals with Phosphatidylinositol 4,5-bisphosphate 3-kinase catalytic subunit alpha isoform (Homo sapiens), P42336 [I800L]. Kind of data set: Binding affinity to human partial length PIK3CA I800L mutant (R108 to N1068 residues) expressed in mammalian expression system assessed as remaining unbound target protein level at 1000 nM by Kinomescan method relative to control. The method, boiled down:
as §2

Data set [14] has as its target G protein-coupled receptor kinase 3 (Homo sapiens) (UniProt P35626). Kind of data set: Binding affinity to wild-type human full length GRK3 (M1 to L688 residues) expressed in mammalian expression system assessed as remaining unbound target protein level at 1000 nM by Kinomescan method relative to control. In outline:
as §3

Data set [15] has as its target Serine/threonine-protein kinase 10 (Homo sapiens) (UniProt O94804). Kind of data set: Binding affinity to wild-type human partial length LOK (E16 to V314 residues) expressed in bacterial expression system assessed as remaining unbound target protein level at 1000 nM by Kinomescan method relative to control.
The target of data set [16] is cAMP-dependent protein kinase catalytic subunit beta (Homo sapiens) (UniProt P22694). Kind of data set: Binding affinity to wild-type human full length PKAC-beta (M1 to F351 residues) expressed in bacterial expression system assessed as remaining unbound target protein level at 1000 nM by Kinomescan method relative to control. The method, boiled down:
as §4

Data set [17] addresses Tyrosine-protein kinase ZAP-70 (Homo sapiens) (UniProt P43403). Kind of data set: Binding affinity to wild-type human partial length ZAP70 (D20 to G299 residues) expressed in mammalian expression system assessed as remaining unbound target protein level at 1000 nM by Kinomescan method relative to control.
Data set [18] concerns the target Serine/threonine-protein kinase Nek5 (Homo sapiens) (UniProt Q6P3R8). Kind of data set: Binding affinity to wild-type human partial length NEK5 (M1 to M279 residues) expressed in bacterial expression system assessed as remaining unbound target protein level at 1000 nM by Kinomescan method relative to control.
Data set [19] has as its target Mitogen-activated protein kinase 4 (Homo sapiens) (UniProt P31152). Kind of data set: Binding affinity to wild-type human partial length ERK4 (M1 to L365 residues) expressed in bacterial expression system assessed as remaining unbound target protein level at 1000 nM by Kinomescan method relative to control. The method, boiled down: as §1
For data set [20], the target named is Tyrosine-protein kinase receptor Tie-1 (Homo sapiens) (UniProt P35590). Kind of data set: Binding affinity to wild-type human partial length TIE1 (T819 to A1138 residues) expressed in bacterial expression system assessed as remaining unbound target protein level at 1000 nM by Kinomescan method relative to control.
Data set [21] can be described thus: Oral bioavailability in Sprague-Dawley rat at 20 mg/kg by LC-MS/MS analysis. Type of data set: ADME, organism-based. Particulars: in vivo.
Data set [22] deals with Cyclin-dependent kinase 11B (Homo sapiens, UniProt P21127). Kind of data set: Binding affinity to wild-type human partial length CDC2L1 (P353 to G692 residues) expressed in bacterial expression system assessed as remaining unbound target protein level at 1000 nM by Kinomescan method relative to control. The method, boiled down: as §4
Chain of Cyclin-dependent kinase 11B (P21127 whole entry, the tested form may be a part): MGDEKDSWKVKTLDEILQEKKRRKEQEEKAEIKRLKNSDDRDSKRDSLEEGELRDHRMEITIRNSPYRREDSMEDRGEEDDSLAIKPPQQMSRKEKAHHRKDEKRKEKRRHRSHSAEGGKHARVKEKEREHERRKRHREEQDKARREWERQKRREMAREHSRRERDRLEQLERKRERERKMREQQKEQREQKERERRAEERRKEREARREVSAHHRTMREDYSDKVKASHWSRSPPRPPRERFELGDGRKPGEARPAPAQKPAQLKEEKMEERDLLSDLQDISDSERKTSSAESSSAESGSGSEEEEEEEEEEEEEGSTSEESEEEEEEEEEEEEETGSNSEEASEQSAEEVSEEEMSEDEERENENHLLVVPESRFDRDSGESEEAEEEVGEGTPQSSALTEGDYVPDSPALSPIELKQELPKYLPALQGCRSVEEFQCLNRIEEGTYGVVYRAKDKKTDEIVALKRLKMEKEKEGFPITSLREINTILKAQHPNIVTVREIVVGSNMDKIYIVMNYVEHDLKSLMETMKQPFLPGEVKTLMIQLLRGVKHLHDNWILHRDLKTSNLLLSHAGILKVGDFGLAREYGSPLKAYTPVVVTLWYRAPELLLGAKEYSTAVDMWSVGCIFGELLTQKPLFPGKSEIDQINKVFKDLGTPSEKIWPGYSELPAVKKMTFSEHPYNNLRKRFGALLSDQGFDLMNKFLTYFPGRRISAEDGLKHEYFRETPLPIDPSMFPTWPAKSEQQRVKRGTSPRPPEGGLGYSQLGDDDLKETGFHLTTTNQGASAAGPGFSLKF

Chain of Fibroblast growth factor receptor 3 (Homo sapiens), P22607 [G697C] (P22607 whole entry G697C, the tested form may be a part): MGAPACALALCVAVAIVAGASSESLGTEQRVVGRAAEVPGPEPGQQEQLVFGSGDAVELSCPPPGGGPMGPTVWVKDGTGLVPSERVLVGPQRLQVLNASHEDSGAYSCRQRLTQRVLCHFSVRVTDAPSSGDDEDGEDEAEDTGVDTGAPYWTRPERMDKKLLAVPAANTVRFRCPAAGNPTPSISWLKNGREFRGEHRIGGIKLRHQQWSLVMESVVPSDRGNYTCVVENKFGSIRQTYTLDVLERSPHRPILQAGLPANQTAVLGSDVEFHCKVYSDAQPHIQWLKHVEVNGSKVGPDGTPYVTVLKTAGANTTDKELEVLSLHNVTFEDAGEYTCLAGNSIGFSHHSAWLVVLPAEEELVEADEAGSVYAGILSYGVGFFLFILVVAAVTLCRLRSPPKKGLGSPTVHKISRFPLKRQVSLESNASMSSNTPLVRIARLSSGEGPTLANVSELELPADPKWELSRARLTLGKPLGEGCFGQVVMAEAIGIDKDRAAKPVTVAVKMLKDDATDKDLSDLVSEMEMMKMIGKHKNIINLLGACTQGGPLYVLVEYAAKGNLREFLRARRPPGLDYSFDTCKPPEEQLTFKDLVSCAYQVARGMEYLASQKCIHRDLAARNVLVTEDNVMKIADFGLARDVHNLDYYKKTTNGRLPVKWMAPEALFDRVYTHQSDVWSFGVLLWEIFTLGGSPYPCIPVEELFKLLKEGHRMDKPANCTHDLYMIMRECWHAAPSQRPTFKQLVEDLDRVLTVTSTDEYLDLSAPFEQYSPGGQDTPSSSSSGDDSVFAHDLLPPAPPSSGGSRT
Chain of Serine/threonine-protein kinase Nek5 (Homo sapiens) (Q6P3R8 whole entry, the tested form may be a part): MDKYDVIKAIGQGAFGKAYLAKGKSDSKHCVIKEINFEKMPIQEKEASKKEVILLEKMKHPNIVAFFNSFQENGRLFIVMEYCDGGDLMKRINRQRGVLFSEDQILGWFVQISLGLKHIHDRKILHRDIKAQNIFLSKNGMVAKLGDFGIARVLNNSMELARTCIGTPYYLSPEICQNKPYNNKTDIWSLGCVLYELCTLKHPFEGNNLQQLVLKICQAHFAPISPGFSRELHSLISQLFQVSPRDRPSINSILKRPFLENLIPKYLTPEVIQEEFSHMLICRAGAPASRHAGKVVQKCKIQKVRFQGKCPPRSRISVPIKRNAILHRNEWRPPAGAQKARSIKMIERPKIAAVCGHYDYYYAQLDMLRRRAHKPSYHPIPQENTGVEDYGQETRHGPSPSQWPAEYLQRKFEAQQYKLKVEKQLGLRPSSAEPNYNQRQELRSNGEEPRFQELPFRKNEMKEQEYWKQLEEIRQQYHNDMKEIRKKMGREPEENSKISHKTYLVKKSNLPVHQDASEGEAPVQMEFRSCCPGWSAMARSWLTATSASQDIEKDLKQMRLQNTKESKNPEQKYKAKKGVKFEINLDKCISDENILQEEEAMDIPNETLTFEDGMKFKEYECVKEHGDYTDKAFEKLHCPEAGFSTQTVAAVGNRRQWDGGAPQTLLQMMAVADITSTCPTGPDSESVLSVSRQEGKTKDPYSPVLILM
Chain of Mitogen-activated protein kinase 4 (Homo sapiens) (P31152 whole entry, the tested form may be a part): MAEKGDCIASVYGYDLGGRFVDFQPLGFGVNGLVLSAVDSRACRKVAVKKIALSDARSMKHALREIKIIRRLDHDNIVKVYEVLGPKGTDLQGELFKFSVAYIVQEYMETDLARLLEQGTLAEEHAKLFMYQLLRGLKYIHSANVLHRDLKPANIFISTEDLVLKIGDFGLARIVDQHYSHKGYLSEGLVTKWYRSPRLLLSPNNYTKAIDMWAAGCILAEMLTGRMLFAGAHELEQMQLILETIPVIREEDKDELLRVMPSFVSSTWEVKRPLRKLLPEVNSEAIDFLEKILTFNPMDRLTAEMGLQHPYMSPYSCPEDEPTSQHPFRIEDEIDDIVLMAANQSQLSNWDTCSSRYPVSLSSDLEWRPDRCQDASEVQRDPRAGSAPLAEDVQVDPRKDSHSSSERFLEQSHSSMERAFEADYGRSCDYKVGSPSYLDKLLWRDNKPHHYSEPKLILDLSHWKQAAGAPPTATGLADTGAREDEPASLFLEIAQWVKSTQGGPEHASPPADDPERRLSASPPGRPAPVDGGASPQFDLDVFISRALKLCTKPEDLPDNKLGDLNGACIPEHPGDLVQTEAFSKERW
Chain of 3-phosphoinositide-dependent protein kinase 1 (Homo sapiens) (O15530 whole entry, the tested form may be a part): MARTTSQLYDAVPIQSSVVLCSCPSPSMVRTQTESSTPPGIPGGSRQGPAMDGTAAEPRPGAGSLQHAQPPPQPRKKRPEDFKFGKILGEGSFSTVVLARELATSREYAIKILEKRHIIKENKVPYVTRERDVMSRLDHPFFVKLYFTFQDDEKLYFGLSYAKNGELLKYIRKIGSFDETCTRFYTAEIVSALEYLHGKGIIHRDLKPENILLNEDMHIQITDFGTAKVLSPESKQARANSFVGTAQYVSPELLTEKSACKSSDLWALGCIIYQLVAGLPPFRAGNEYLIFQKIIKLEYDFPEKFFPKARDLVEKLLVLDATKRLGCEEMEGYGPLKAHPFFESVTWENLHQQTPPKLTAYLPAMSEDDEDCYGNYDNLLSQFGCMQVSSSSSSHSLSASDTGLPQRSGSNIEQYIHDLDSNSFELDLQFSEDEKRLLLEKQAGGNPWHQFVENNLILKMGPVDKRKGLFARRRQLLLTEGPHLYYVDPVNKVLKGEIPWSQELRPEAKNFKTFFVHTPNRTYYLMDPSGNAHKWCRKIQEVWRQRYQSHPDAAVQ

The term Cmax denotes the peak of the concentration-time curve. By MRT last is commonly meant a mean duration of stay, worked out from the concentration-time curve. The term bioavailability denotes dose-corrected exposure relative to a reference, in per cent. Low values mean poor availability, high ones good availability. Consider `COCCN[C@H]1CC[C@H](Nc2cc(-c3csc(NCC4(C#N)CCOCC4)n3)c(Cl)cn2)CC1`, for which the Activity in data set [1] came to 86%; in [2], 60%; in data set [3], 86%; in [4], 100%; in data set [5] it was 48%; in [6], 95%. For the same compound, the Activity in [7] is 98%; in data set [8], 100%; in data set [9], 92%; in data set [10], 92%; in data set [13] it was 90%; in data set [14], 42%. For the same compound, the Activity was found to be 100% in data set [15]; 92% in data set [16]; 79% in data set [17]; 90% in data set [18]; 99% in [19]; 80% in data set [20]. Moreover, in data set [22], the Activity came out at 93%. The compound further showed a Cmax in data set [11] of 771 ng/mL. Also, in data set [12], the MRT last is 9.36 h. The compound also gave a bioavailability in [21] of 45.1%.
